Data: ChEMBL document CHEMBL1649122, “Abc1p is a multidrug efflux transporter that tips the balance in favor of innate azole resistance in Candida krusei” (2009)
≈ marks a conversion by molar mass, not a printed value. Calls of active or inactive are those of the source. No cut-off for these calls is given here.

Columns and labels:
[1] = system: Saccharomyces cerevisiae; assay: Antimicrobial activity against Saccharomyces cerevisiae isolate AD overexpressing Candida krusei ERG11C after 48 hrs by liquid microdilution assay; format: functional
Procedure, shortened: (§1)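 Liquid broth microdilution susceptibility assay in CSM medium at pH 7.0, which was also the medium used for the expression studies. Fungal strains were maintained in YPD. The S. cerevisiae test strains carry C. krusei ABC1 or fungal ERG11 alleles integrated at the chromosomal PDR5 locus.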

[2] = molecular target: ATP binding cassette transporter Abc1p (Issatchenkia orientalis) (UniProt Q09GQ4); assay: Inhibition of Candida krusei ABC1 expressed in Saccharomyces cerevisiae isolate ADdelta at 0.28 nM; conditions: Pichia kudriavzevii
[3] = system: Saccharomyces cerevisiae; assay: Antimicrobial activity against Saccharomyces cerevisiae isolate ADdelta overexpressing Candida albicans ERG11A after 48 hrs by liquid microdilution assay; format: functional; procedure, shortened: as §1
[4] = system: Pichia kudriavzevii; assay: Antimicrobial activity against Candida krusei B2399 after 48 hrs by CLSI method; format: functional; conditions: B2399, 48 h
Procedure, shortened: (§2)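 Azole MICs were determined by the CLSI M27-A2 broth microdilution reference method. They were interpreted against the CLSI breakpoints. Strains were maintained in YPD medium (1% yeast extract, 2% peptone, 2% glucose).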

[5] = system: Pichia kudriavzevii; assay: Antimicrobial activity against Candida krusei NZCDC 89.221 after 48 hrs by CLSI method; format: functional; procedure, shortened: as §2
[6] = system: Saccharomyces cerevisiae; assay: Antimicrobial activity against Saccharomyces cerevisiae isolate ADdelta overexpressing Abc1p after 48 hrs by liquid microdilution assay; format: functional; procedure, shortened: as §1
[7] = system: Pichia kudriavzevii; assay: Antimicrobial activity against Candida krusei NZCDC 89.102 after 48 hrs by CLSI method; format: functional; procedure, shortened: as §2
[8] = system: Pichia kudriavzevii; assay: Antimicrobial activity against Candida krusei B2399 after 48 hrs by liquid microdilution assay; format: functional; conditions: B2399, 48 h; procedure, shortened: as §1
[9] = system: Saccharomyces cerevisiae; assay: Fold resistant, ratio of MIC for Saccharomyces cerevisiae isolate ADdelta overexpressing Candida krusei ERG11C to MIC for Saccharomyces cerevisiae isolate ADdelta overexpressing Abc1p; format: functional
Procedure, shortened: (§3)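 Fold resistance is the ratio of azole MICs between S. cerevisiae overexpressing strains. The MICs were measured by liquid broth microdilution in CSM medium at pH 7.0. The ERG11 or ABC1 constructs are integrated at the PDR5 locus.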

[10] = system: Saccharomyces cerevisiae; assay: Antimicrobial activity against Saccharomyces cerevisiae isolate ADdelta overexpressing Candida krusei ERG11g after 48 hrs by liquid microdilution assay; format: functional; procedure, shortened: as §1
[11] = system: Saccharomyces cerevisiae; assay: Fold resistant, ratio of MIC for Saccharomyces cerevisiae isolate ADdelta overexpressing Candida krusei ERG11g to MIC for Saccharomyces cerevisiae isolate ADdelta overexpressing Abc1p; format: functional; procedure, shortened: as §3
[12] = system: Pichia kudriavzevii; assay: Antimicrobial activity against Candida krusei NZCDC 89.102 after 48 hrs by liquid microdilution assay; format: functional; conditions: NZCDC 89.102, 48 h; procedure, shortened: as §1
[13] = system: Pichia kudriavzevii; assay: Antimicrobial activity against Candida krusei NZCDC 89.021 after 48 hrs by CLSI method; format: functional; conditions: NZCDC 89.021, 48 h; procedure, shortened: as §2
[14] = system: Saccharomyces cerevisiae; assay: Fold resistant, ratio of MIC for Saccharomyces cerevisiae isolate ADdelta overexpressing Candida albicans ERG11A to MIC for Saccharomyces cerevisiae isolate ADdelta overexpressing Abc1p; format: functional; procedure, shortened: as §3
[15] = system: Pichia kudriavzevii; assay: Antimicrobial activity against Candida krusei NZCDC 90.147 after 48 hrs by CLSI method; format: functional; procedure, shortened: as §2
[16] = system: Pichia kudriavzevii; assay: Antimicrobial activity against Candida krusei NZCDC 89.221 after 48 hrs by liquid microdilution assay; format: functional; conditions: NZCDC 89.221, 48 h; procedure, shortened: as §1
[17] = system: Pichia kudriavzevii; assay: Antimicrobial activity against Candida krusei IFO0011 after 48 hrs by CLSI method; format: functional; conditions: IFO0011, 48 h; procedure, shortened: as §2
[18] = system: Saccharomyces cerevisiae; assay: Antimicrobial activity against Saccharomyces cerevisiae isolate ADdelta overexpressing Saccharomyces cerevisiae ERG11 after 48 hrs by liquid microdilution assay; format: functional; procedure, shortened: as §1
[19] = system: Pichia kudriavzevii; assay: Antimicrobial activity against Candida krusei NZCDC 90.147 after 48 hrs by liquid microdilution assay; format: functional; conditions: NZCDC 90.147, 48 h; procedure, shortened: as §1
[20] = system: Pichia kudriavzevii; assay: Antimicrobial activity against Candida krusei IFO0011 after 48 hrs by liquid microdilution assay; format: functional; conditions: IFO0011, 48 h; procedure, shortened: as §1
[21] = system: Saccharomyces cerevisiae; assay: Fold resistant, ratio of MIC for Saccharomyces cerevisiae isolate ADdelta overexpressing Saccharomyces cerevisiae ERG11 to MIC for Saccharomyces cerevisiae isolate ADdelta overexpressing Abc1p; format: functional; procedure, shortened: as §3
[22] = system: Pichia kudriavzevii; assay: Antimicrobial activity against Candida krusei NZCDC 89.021 after 48 hrs by liquid microdilution assay; format: functional; conditions: NZCDC 89.021, 48 h; procedure, shortened: as §1
[23] = molecular target: ATP binding cassette transporter Abc1p (Issatchenkia orientalis) (UniProt Q09GQ4); assay: Inhibition of Candida krusei IF011 Abc1p assessed as reduction of itraconazole MIC at 1 ug after 48 hrs by agarose diffusion assay; conditions: Pichia kudriavzevii
[24] = molecular target: ATP binding cassette transporter Abc1p (Issatchenkia orientalis) (UniProt Q09GQ4); assay: Inhibition of Candida krusei Abc1p expressed in Saccharomyces cerevisiae isolate AD assessed as reduction of itraconazole MIC at 1 ug after 48 hrs by agarose diffusion assay; conditions: Pichia kudriavzevii
[25] = molecular target: ATP binding cassette transporter Abc1p (Issatchenkia orientalis) (UniProt Q09GQ4); assay: Inhibition of Candida krusei B2399 Abc1p assessed as reduction of itraconazole MIC at 1 ug after 48 hrs by agarose diffusion assay; conditions: Pichia kudriavzevii
[26] = molecular target: ATP binding cassette transporter Abc1p (Issatchenkia orientalis) (UniProt Q09GQ4); assay: Inhibition of Candida krusei Abc1g expressed in Saccharomyces cerevisiae isolate ADdelta assessed as reduction of fluconazole MIC at 2.5 ug/ml after 48 hrs by checkerboard susceptibility assay; conditions: Pichia kudriavzevii
Procedure, shortened: (§4)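 Checkerboard liquid microdilution in CSM (pH 7.0). FLC or ITC MICs of AD/CkABC1g or C. krusei B2399 were measured across a range of milbemycin concentrations. Interaction was expressed as fractional inhibitory concentration index (FICI).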

[27] = molecular target: ATP binding cassette transporter Abc1p (Issatchenkia orientalis) (UniProt Q09GQ4); assay: Inhibition of Candida krusei B2399 Abc1p assessed as reduction of fluconazole MIC at 2.5 ug/ml after 48 hrs by checkerboard susceptibility assay; conditions: Pichia kudriavzevii; procedure, shortened: as §4
[28] = molecular target: ATP binding cassette transporter Abc1p (Issatchenkia orientalis) (UniProt Q09GQ4); assay: Inhibition of Candida krusei Abc1g expressed in Saccharomyces cerevisiae isolate ADdelta assessed as reduction of itraconazole MIC at 2.5 ug/ml after 48 hrs by checkerboard susceptibility assay; conditions: Pichia kudriavzevii; procedure, shortened: as §4
[29] = molecular target: ATP binding cassette transporter Abc1p (Issatchenkia orientalis) (UniProt Q09GQ4); assay: Inhibition of Candida krusei B2399 Abc1p assessed as reduction of itraconazole MIC at 2.5 ug/ml after 48 hrs by checkerboard susceptibility assay; conditions: Pichia kudriavzevii; procedure, shortened: as §4
[30] = molecular target: ATP binding cassette transporter Abc1p (Issatchenkia orientalis) (UniProt Q09GQ4); assay: Inhibition of Candida krusei ABC1 expressed in Saccharomyces cerevisiae isolate ADdelta at 2 nM; conditions: Pichia kudriavzevii
[31] = molecular target: ATP binding cassette transporter Abc1p (Issatchenkia orientalis) (UniProt Q09GQ4); assay: Inhibition of Candida krusei ABC1 expressed in Saccharomyces cerevisiae isolate ADdelta at 46 nM; conditions: Pichia kudriavzevii
Procedure, shortened: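 Agarose disk-diffusion test of S. cerevisiae AD overexpressing C. krusei Abc1p, with the parent AD strain as comparison. Cells were pregrown from YPD overnight into CSM to mid-log at 30°C. They were seeded at OD600 0.008 in CSM with 0.6% agarose, overlaid on CSM agar (pH 7.0). Paper disks carrying set nmol amounts of xenobiotic were applied, and plates were incubated at 30°C for 48 h before reading growth inhibition zones.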

[32] = system: Pichia kudriavzevii; assay: Increase in ERG11 mRNA expression in Candida krusei B2399 at 2 times MIC concentration after 1 hr by hot-phenol extraction based Northern blotting; format: functional, organism-based
Procedure, shortened: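 Logarithmically grown C. krusei B2399 was exposed to azole for 60 min (2x MIC for VRC, MCZ and ITC; 1x MIC for FLC) alongside an untreated control. Total RNA was extracted with hot phenol, and 10 µg was run on 1.2% denaturing agarose. It was Northern blotted and probed with a radiolabeled ERG11 fragment. ACT1 mRNA served as internal control, with EtBr-stained rRNA showing loading.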

Compound: CC(=O)N1CCN(c2ccc(OCC3COC(Cn4ccnc4)(c4ccc(Cl)cc4Cl)O3)cc2)CC1 (stereo unspecified) [KETOCONAZOLE]
- MIC [1]: 0.063 µg/mL (≈ 0.119 µM)
- Activity [2]: inactive
- MIC [3]: 0.125 µg/mL (≈ 0.235 µM)
- MIC [4]: 0.5 µg/mL (≈ 0.941 µM)
- MIC [5]: 0.5 µg/mL (≈ 0.941 µM)
- MIC [6]: 0.031 µg/mL (≈ 0.0583 µM)
- MIC [7]: 0.5 µg/mL (≈ 0.941 µM)
- MIC [8]: 2 µg/mL (≈ 3.76 µM)
- ratio [9]: 2
- MIC [10]: 2 µg/mL (≈ 3.76 µM)
- ratio [11]: 64
- MIC [12]: 4 µg/mL (≈ 7.53 µM)
- MIC [13]: 0.5 µg/mL (≈ 0.941 µM)
- ratio [14]: 4
- MIC [15]: 1 µg/mL (≈ 1.88 µM)
- MIC [16]: 2 µg/mL (≈ 3.76 µM)
- MIC [17]: 1 µg/mL (≈ 1.88 µM)
- MIC [18]: 0.063 µg/mL (≈ 0.119 µM)
- MIC [19]: 4 µg/mL (≈ 7.53 µM)
- MIC [20]: 2 µg/mL (≈ 3.76 µM)
- ratio [21]: 2
- MIC [22]: 4 µg/mL (≈ 7.53 µM)

Compound: CO[C@@H]1C(CO)=C[C@H]2C(=O)O[C@H]3C[C@@H](C/C=C(\C)C[C@@H](C)/C=C/C=C4\CO[C@H]1[C@@]42O)O[C@@]1(CC[C@H](C)[C@@H](C)O1)C3
- Activity [23]: Active
- Activity [24]: Active
- Activity [25]: Active

Compound: C/C=C(\C)C(=O)OCC1=C[C@H]2C(=O)O[C@H]3C[C@@H](C/C=C(\C)C[C@@H](C)/C=C/C=C4\CO[C@H]([C@@H]1O)[C@@]42O)O[C@@]1(CC[C@H](C)[C@@H](C)O1)C3
- Activity [26]: Active
- MIC [27]: 64 µg/mL
- Activity [23]: Active
- Activity [28]: Active
- Activity [24]: Active
- MIC [29]: 0.125 µg/mL
- Activity [25]: Active

Compound: CO[C@@H]1C(C)=C[C@H]2C(=O)O[C@H]3C[C@@H](C/C=C(\C)C[C@@H](C)/C=C/C=C(\CO)[C@]2(O)[C@@H]1O)O[C@@]1(CC[C@H](C)[C@@H](C)O1)C3
- Activity [23]: Active
- Activity [24]: Active
- Activity [25]: Active

Compound: C/C=C/C/C=C/CCC(=O)[C@H]1O[C@H]1C(N)=O
- Activity [30]: Active

Compound: CN(C/C=C/C#CC(C)(C)C)Cc1cccc2ccccc12
- Activity [31]: inactive

Compound: CC1=C[C@H]2C(=O)O[C@H]3C[C@@H](C/C=C(\C)C[C@@H](C)/C=C/C=C(\C)[C@]2(O)[C@H](O)[C@@H]1O)O[C@@]1(CC[C@H](C)[C@@H](C)O1)C3
- Activity [26]: Active
- Activity [27]: Active
- Activity [23]: Active
- Activity [28]: Active
- Activity [24]: Active
- Activity [29]: Active
- Activity [25]: Active

Compound: C[C@@H](c1ncncc1F)[C@](O)(Cn1cncn1)c1ccc(F)cc1F [VORICONAZOLE]
- MIC [1]: 0.063 µg/mL (≈ 0.18 µM)
- MIC [3]: 0.031 µg/mL (≈ 0.0887 µM)
- MIC [4]: 0.5 µg/mL (≈ 1.43 µM)
- MIC [5]: 0.5 µg/mL (≈ 1.43 µM)
- MIC [6]: 0.0078 µg/mL (≈ 0.0223 µM)
- MIC [7]: 0.5 µg/mL (≈ 1.43 µM)
- MIC [8]: 1 µg/mL (≈ 2.86 µM)
- ratio [9]: 8
- MIC [10]: 0.5 µg/mL (≈ 1.43 µM)
- ratio [11]: 64
- MIC [12]: 2 µg/mL (≈ 5.73 µM)
- MIC [13]: 0.5 µg/mL (≈ 1.43 µM)
- ratio [14]: 4
- MIC [15]: 1 µg/mL (≈ 2.86 µM)
- Activity [32]: Active
- MIC [16]: 1 µg/mL (≈ 2.86 µM)
- MIC [17]: 1 µg/mL (≈ 2.86 µM)
- MIC [18]: 0.063 µg/mL (≈ 0.18 µM)
- MIC [19]: 2 µg/mL (≈ 5.73 µM)
- MIC [20]: 1 µg/mL (≈ 2.86 µM)
- ratio [21]: 8
- MIC [22]: 2 µg/mL (≈ 5.73 µM)
